An excerpt weighted towards active compounds, which were near 2.3% of everything screened.
TAAR1 ag – human TAAR1 agonism. CHO RD-HGA16 TAAR1, Fluo-8 calcium fluorescence; vehicle wells 0%, saturating PEA agonist 100%. activation, % at 3 µM. actives 0.99% (n = 360,000);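 active means activation above the mean activation of all test compounds in the run plus 3 SD, cut at about 38% in these data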
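Signal – calcium-sensitive Fluo-8 signal, excitation 470-495, emission 515-575 nm · System – RD-HGA16 (CHO) cells co-expressing Gα16 and hTAAR1 · Incubation – 17-24 h seeding, 75 min 37 °C dye, 30 min RT · Compound dosing – 3 µM single concentration · Repeats – no replicates (n 1)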
TAAR1 antagonist – antagonists of human TAAR1 | CHO RD-HGA16 TAAR1, Fluo-8 calcium fluorescence, antagonist | inhibition, % at 3 µM | actives 1.5% (n = 360,000);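 active means inhibition above a per-plate cutoff, the mean inhibition of test compounds on that plate plus 3 SD, cut at about 49% in these data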
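Material: CHO RD-HGA16 cells bearing hTAAR1; compound dosing: one-point dosing, 3 µM nominal final; schedule: dye loading 75 min at 37 °C, then 30 min room temperature; measured by: calcium fluorescence with Fluo-8; control set: vehicle and agonist controls; replication: n of 1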
V1aR counter – counter-screen for oxytocin receptor agonists: human V1a receptor agonists | CHO-V1R cells, Fluo-8 calcium fluorescence, agonist mode; 0% DMSO, 100% 3 nM vasopressin | activation, % at 3 µM | actives 0.25% (n = 320,000) | AID 2797;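 active means activation above the mean activation of all tested compounds plus 3 SD, per screening run, cut at about 20% in these data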;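 further: signal is peak over basal fluorescence ratio across a 100 second FLIPR read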
Target sequence (P37288 whole entry, looked up): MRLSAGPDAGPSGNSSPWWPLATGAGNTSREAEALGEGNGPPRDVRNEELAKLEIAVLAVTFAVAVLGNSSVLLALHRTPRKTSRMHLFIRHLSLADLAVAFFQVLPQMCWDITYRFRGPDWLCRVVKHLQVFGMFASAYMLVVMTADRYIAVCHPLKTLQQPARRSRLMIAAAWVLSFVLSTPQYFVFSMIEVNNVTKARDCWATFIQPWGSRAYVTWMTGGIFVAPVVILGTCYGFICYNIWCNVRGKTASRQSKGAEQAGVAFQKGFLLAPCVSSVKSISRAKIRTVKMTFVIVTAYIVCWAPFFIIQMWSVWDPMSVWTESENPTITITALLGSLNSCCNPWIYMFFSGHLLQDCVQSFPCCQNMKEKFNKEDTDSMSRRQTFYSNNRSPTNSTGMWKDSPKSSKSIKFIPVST
OXTR ag – agonists of human oxytocin receptor. actives 0.32% (n = 320,000). CHO-OTR cells, Fluo-8 calcium fluorescence; normalized: DMSO 0%, oxytocin 100%. P30559. activation, % at 3 µM;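 active means activation above the mean of all tested compounds plus 3 SD, cutoff set per screening run, cut at about 20% in these data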;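 further: peak over basal fluorescence ratio from a 100 s FLIPR kinetic read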
Target sequence (P30559 whole entry, looked up): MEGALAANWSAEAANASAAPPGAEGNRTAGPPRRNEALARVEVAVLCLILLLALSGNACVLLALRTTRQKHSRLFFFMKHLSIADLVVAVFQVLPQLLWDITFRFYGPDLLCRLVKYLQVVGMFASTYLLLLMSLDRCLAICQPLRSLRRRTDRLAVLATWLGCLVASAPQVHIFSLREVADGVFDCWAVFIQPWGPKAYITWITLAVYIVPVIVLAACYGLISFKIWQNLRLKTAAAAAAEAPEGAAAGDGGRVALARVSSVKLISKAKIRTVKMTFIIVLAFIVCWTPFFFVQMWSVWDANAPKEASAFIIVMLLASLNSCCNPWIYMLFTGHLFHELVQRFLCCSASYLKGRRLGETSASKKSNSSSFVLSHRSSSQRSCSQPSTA
OXTR potentiator – potentiates the human oxytocin receptor response. CHO-OTR cells, Fluo-8 calcium fluorescence, potentiator mode; 0% = oxytocin EC15, 100% = EC100. activation, % at 3 µM. actives 0.061% (n = 320,000). AID 2445;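 active means activation above that plate's cutoff, the mean activation of tested compounds plus 3 SD, cut at about 6.6% in these data, passing the limit was not always enough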
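Assay system: CHO-OTR cells, human receptor / Also added: oxytocin at about EC15, sub-maximal agonist stimulus / Dosing: single dose, 3.0 µM nominal final compound concentration / Incubation: 6 min pre-incubation, 100 s read / Technique: Fluo-8 calcium dye fluorescence / Read-out: % activation vs EC15 and EC100 oxytocin / Benchmarks: EC15 oxytocin low, 75 nM oxytocin high / Replicates: singlicate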
V1aR agonist cf – human V1a receptor agonism, confirmation; shares compounds with V1aR counter; CHO-V1R cells, Fluo-8 calcium fluorescence, agonist; activation, % at 3 µM; actives 20% (n = 180); AID 434964;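 active means average activation exceeds primary screen hit cutoff, cut at about 21% in these data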;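 further: peak over basal fluorescence ratio during a 100 s FLIPR read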
OXTR ag counter – OXTR agonism, counter-screen for V1R agonists; CHO-OTR cells, Fluo-8 calcium fluorescence, agonist; shares compounds with V1aR counter; activation, % at 3 µM; AID 434969; actives 10% (n = 180);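 active means mean activation over three repeats above the cutoff from the earlier oxytocin receptor agonist screen, cut at about 20% in these data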;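 further: peak over minimum fluorescence ratio within a 100 second FLIPR read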
nonsel antag count – nonselective antagonism, TAAR1 counter-screen. inhibition, % at 3 µM. actives 77% (n = 2,400). shares compounds with TAAR1 antagonist. counterscreen cell line, calcium fluorescence, antagonist mode. AID 651780; in the data active means inhibition above about 22%;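 further: CHO-Ga16 host cells stimulated with ATP at an EC80 level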
TAAR1 ant conf – confirmation of human TAAR1 antagonists. shares compounds with TAAR1 antagonist. TAAR1-expressing cells, fluorescence antagonist read-out. inhibition, % at 3 µM. actives 40% (n = 2,400); in the data active means inhibition above about 49%;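 further: CHO-Ga16 host cells challenged with agonist PEA near its EC80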
Ga16 ag counter-1 – nonselective Ga16 agonism, counter-screen; Ga16-expressing cells, calcium fluorescence, agonist counterscreen; actives 18% (n = 2,400); AID 651953; activation, % at 3 µM; shares compounds with TAAR1 antagonist; in the data active means activation above about 12%
TAAR1 ag count – counter-screen for human TAAR1 antagonists: TAAR1 agonists. shares compounds with TAAR1 antagonist. hTAAR1 cell line, fluorescence activation, agonist mode. activation, % at 3 µM. actives 2% (n = 2,400). AID 651955; in the data active means activation above about 37%;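 further: CHO cells stably expressing TAAR1 with calcium dye readout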
TAAR1 ag conf – human TAAR1 agonism, confirmed; shares compounds with TAAR1 ag; CHO RD-HGA16 TAAR1, Fluo-8 calcium fluorescence; scaled: DMSO 0%, maximal phenethylamine 100%; activation, % at 3 µM; actives 82% (n = 2,400);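 active means activation above a cutoff set at the run's mean compound activation plus 3 SD, cut at about 39% in these data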
Ga16 ag counter-2 – counter-screen for TAAR1 agonists: nonselective agonists in parental cells. actives 50% (n = 2,400). CHO-Ga16 parental, Fluo-8 calcium fluorescence; normalized to maximal ATP response, DMSO zero. shares compounds with TAAR1 ag. activation, % at 3 µM;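 active means activation above the run cutoff, the mean activation over all tested wells plus 3 SD, cut at about 12% in these data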
TAAR1 desens – counter-screen for human TAAR1 agonists: agonists that desensitize TAAR1 | shares compounds with TAAR1 ag | CHO RD-HGA16 hTAAR1, Fluo-8 calcium, beta-PEA response inhibition | inhibition, % at 3 µM | actives 46% (n = 2,400) | AID 651951;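 active means inhibition above the run cutoff, the mean inhibition of all test compounds plus 3 SD, cut at about 49% in these data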;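 further: beta-PEA stimulus applied at its EC80; loss of beta-PEA calcium signal after compound pretreatment read as receptor desensitization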
Ga16 nonsel ant – counter-screen for TAAR1 agonists: nonselective Ga16 antagonists; shares compounds with TAAR1 ag; CHO-Ga16 ATP-induced calcium, Fluo-8 fluorescence; inhibition, % at 3 µM; actives 39% (n = 2,400); AID 651952;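 active means inhibition above the plate's mean compound inhibition plus 3 SD, computed per plate, cut at about 22% in these data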
Numbers stand for hits; n = inactive; x = no result shown.

SMILES	TAAR1 ag	TAAR1 antagonist	V1aR counter	OXTR ag	OXTR potentiator	nonsel antag count	TAAR1 ant conf	Ga16 ag counter-1	TAAR1 ag count	others
COc1ccc(NC(=O)N(Cc2cc3ccc(OC)cc3[nH]c2=O)CC2CCCO2)cc1 (stereo not drawn)	n	n	n	n	n	x	x	x	x
CC(=O)c1cc2c(cc1NS(=O)(=O)c1ccccc1F)OCO2	n	n	n	n	n	x	x	x	x
Cc1ccc(S(=O)(=O)Nc2cccc(S(=O)(=O)N3CCCC3)c2)cc1C	n	n	x	x	x	x	x	x	x
CCc1cccc(CC)c1NC(=O)CN1CCN(S(=O)(=O)c2ccccc2)CC1	n	n	n	n	n	x	x	x	x
CC(C)CCN1CCN=C1Nc1ccccc1	n	108	n	n	n	n	n	n	n
CC(NCc1cccnc1)c1ccccc1 (stereo not drawn)	n	n	n	n	n	x	x	x	x
Cc1cc(OCC(=O)Nc2ccc(N3CCCC3)cc2)cc(C)c1Cl	n	n	n	n	n	x	x	x	x
CCOc1ccc(NC(=O)CCC(=O)N2CCSc3ccccc32)cc1	n	62	n	n	n	25	n	n	n
O=C(c1cc2ccccc2o1)N(C1CC1)C1(C(=O)Nc2ccccc2)CCCC1	n	n	n	n	n	x	x	x	x
CCCOc1cccc(C(=O)N(Cc2ccco2)C2CCS(=O)(=O)C2)c1 (stereo not drawn)	n	102	n	n	n	n	n	n	n
Cc1cccc(C(=O)Oc2ccc(/C=N/NC(=O)c3ccccc3O)cc2)c1	n	68	n	n	n	49	58	n	n
CCn1c(SCC(=O)N2CCCc3ccccc32)nnc1-c1c[nH]c2ccccc12	n	n	n	n	n	x	x	x	x
C#CCOCCOCCOCCNc1nc(N2CCN(C(=O)CCCCCCCCCCNC(=O)[C@@H](CCC(=O)O)n3cc(CCCCCN)nn3)CC2)nc(N2CCN(C(=O)CCCCCCCCCCNC(=O)[C@H](CCCCN)n3cc(C[C@@H](C)CC)nn3)CC2)n1	x	x	44.8	n	n	x	x	x	x	V1aR agonist cf=43.6;OXTR ag counter=n
CN1CCN(C(=O)CCc2nnc3ccc(N4CCC5(CC4)OCCO5)nn23)CC1	n	n	n	n	n	x	x	x	x
O=C(C[C@@H]1C/C=C\C[C@H](Cc2ccc(F)cc2)C(=O)OC[C@H]2CCCN2C1=O)N[C@H](CO)Cc1ccccc1	n	61	n	n	n	23	n	n	n
COCCNc1ncnc2c1ncn2[C@H]1CN(Cc2ccc(Cl)cc2)C[C@@H](CO)O1	n	n	x	x	x	x	x	x	x
Cc1ccc(OCC(=O)NNc2c3ccccc3nc3ccccc23)cc1	n	70	n	n	n	33	49	n	n
O=C(Cc1c[nH]c2ccccc12)Nc1ccc(Nc2cccnc2)c(-c2ccc(-c3ccccc3)cc2F)c1	n	58	x	x	x	33	n	n	n
CCCCC(=O)NNC(=S)NC(=O)c1ccc([N+](=O)[O-])cc1	n	n	n	n	n	x	x	x	x
COc1ccccc1CC(=O)Nc1nc(-c2ccc(F)c(F)c2)cs1	n	51	n	n	n	22	n	n	n
COc1ccc(C2=NOC(Cn3nc(C(=O)NCc4ccccc4OC)cc3-c3ccccc3)C2)cc1 (stereo not drawn)	n	68	n	n	n	33	53	n	n
Nc1cc(-c2ccc(OC(F)(F)F)cc2)nn1-c1ccc(Cl)c(Cl)c1	n	n	n	n	n	x	x	x	x
C#CCNC(=O)c1ccc(OCc2ccccc2)cc1Cl	n	n	n	n	n	x	x	x	x
COc1ccc(NC(=S)N2CCc3ccccc3C2)cc1OC	x	x	n	n	n	x	x	x	x	Ga16 ag counter-2=n;Ga16 nonsel ant=n
Cc1cccc(C(=O)NNC(=O)c2ccc(Br)cc2)c1	n	n	n	n	n	x	x	x	x
SMILES	TAAR1 ag	TAAR1 antagonist	V1aR counter	OXTR ag	OXTR potentiator	nonsel antag count	TAAR1 ant conf	Ga16 ag counter-1	TAAR1 ag count	others
Cc1ccccc1C(=O)N1CCN(c2ccc(NC(=O)c3ccc4c(c3)OCO4)cc2)CC1	n	53	n	n	n	27	n	n	n
COc1cc(OC)c(OC)cc1/C=C1\Oc2cc(OS(C)(=O)=O)ccc2C1=O	n	n	21.2	n	n	x	x	x	x	V1aR agonist cf=n;OXTR ag counter=n
Cc1c(C(=O)CN2CCCC(C)(C)C2)c2ccccc2n1C	n	n	n	n	n	x	x	x	x
O=S(=O)(Nc1nc(SCc2ccc(Cl)cc2)n[nH]1)c1ccccc1	n	n	n	n	n	x	x	x	x
Cc1cc(C)c2nc(NNC(=O)c3cc(-c4cccs4)nc4ccccc34)sc2c1	n	56	n	n	n	35	50	n	n
C=CCn1c(=S)[nH]c2cc(C(=O)Nc3ccc(OC)c(OC)c3)ccc2c1=O	n	62	n	n	n	33	n	12	n
O=[N+]([O-])c1ccc(/C=N/Nc2nc(NCc3ccccc3)nc(N3CCOCC3)n2)cc1	n	n	n	n	n	x	x	x	x

From PubChem
